Assay results taken from ChEMBL document CHEMBL4402600, “Discovery of a Dual Tubulin Polymerization and Cell Division Cycle 20 Homologue Inhibitor via Structural Modification on Apcin” (J Med Chem, 2020).
Active and inactive are the calls of the source. The rule behind the calls is not given here.

Columns and labels:
MCF7 = assay: Cytotoxicity in human MCF7 cells assessed as reduction in cell viability incubated for 48 hrs by MTT assay; assay type: functional, cell-based; settings: MCF7, 48 h
Procedure, shortened: (§1)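 Cells grown at 37°C, 5% CO₂ (HepG2, OVCAR-3, Caov-3 in DMEM + 10% FBS; A549, HeLa, A375, MCF-7 in RPMI 1640 + 10% FBS). Seeded at 4-5×10³/well in triplicate, adhered overnight, exposed to 0.03–300 μM (DMSO <0.1%) for 48 h. MTT added for 4 h, formazan dissolved in DMSO, absorbance read. IC50 from dose–response curves, mean ± SD of at least three independent experiments.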

A-375 = assay: Cytotoxicity in human A375 cells assessed as reduction in cell viability incubated for 48 hrs by MTT assay; assay type: functional, cell-based; settings: A-375, 48 h; procedure, shortened: as §1
A549 = assay: Cytotoxicity in human A549 cells assessed as reduction in cell viability incubated for 48 hrs by MTT assay; assay type: functional, cell-based; settings: A549, 48 h; procedure, shortened: as §1
HepG2 [1] = assay: Cytotoxicity in human HepG2 cells assessed as reduction in cell viability incubated for 48 hrs by MTT assay; assay type: functional, cell-based; settings: HepG2, 48 h; procedure, shortened: as §1
HeLa = assay: Cytotoxicity in human HeLa cells assessed as reduction in cell viability incubated for 48 hrs by MTT assay; assay type: functional, cell-based; procedure, shortened: as §1
OVCAR-3 = assay: Cytotoxicity in human OVCAR3 cells assessed as reduction in cell viability incubated for 48 hrs by MTT assay; assay type: functional, cell-based; settings: OVCAR-3, 48 h; procedure, shortened: as §1
Caov-3 cell line = assay: Cytotoxicity in human Caov3 cells assessed as reduction in cell viability incubated for 48 hrs by MTT assay; assay type: functional, cell-based; settings: Caov-3, 48 h; procedure, shortened: as §1
[2] = molecular target: T1, Cell division cycle protein 20 homolog (Homo sapiens, UniProt Q12834); assay: Binding affinity to CDC20 (unknown origin) by SPR analysis
T1 sequence (Q12834 whole entry): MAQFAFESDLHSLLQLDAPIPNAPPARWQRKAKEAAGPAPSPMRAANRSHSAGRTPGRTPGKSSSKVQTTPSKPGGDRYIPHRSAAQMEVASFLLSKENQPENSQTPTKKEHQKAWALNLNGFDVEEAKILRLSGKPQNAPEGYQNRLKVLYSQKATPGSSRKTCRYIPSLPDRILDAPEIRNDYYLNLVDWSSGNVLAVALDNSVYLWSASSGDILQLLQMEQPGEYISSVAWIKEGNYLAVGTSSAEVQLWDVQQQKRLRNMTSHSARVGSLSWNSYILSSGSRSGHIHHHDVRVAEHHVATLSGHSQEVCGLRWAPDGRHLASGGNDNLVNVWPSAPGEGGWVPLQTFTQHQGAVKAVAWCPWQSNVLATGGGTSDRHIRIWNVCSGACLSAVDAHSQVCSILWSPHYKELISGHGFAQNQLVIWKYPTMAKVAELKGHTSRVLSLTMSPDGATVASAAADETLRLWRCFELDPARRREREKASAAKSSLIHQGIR
Procedure, shortened: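 Recombinant human Cdc20 (>95% pure) coupled by EDC/NHS to an acid-coupling chip; PBS pH 7.4 running buffer. Compounds injected as a gradient dilution series starting at 200 μM, 120-140 s association, 160 s dissociation. Steady-state values plotted against concentration; K_D from a one-to-one / single-site model.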

[3] = molecular target: T1, Cell division cycle protein 20 homolog; assay: Inhibition of CDC20 in human HepG2 cells assessed as increase in Bim protein levels at 100 uM incubated for 48 hrs by Western blot Analysis; assay type: cell-based
Procedure, shortened: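 HepG2 lysates in RIPA buffer with protease/phosphatase inhibitors; 25 μg protein by SDS-PAGE/PVDF, blocked in 5% milk/TBST, primary antibodies overnight at 4°C (Cyclin A2, Cyclin B1, Bim, Aurora A, Skp2), HRP secondary 1 h at room temperature, ECL; bands quantified by densitometry.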

HepG2 [4] = assay: Inhibition of mitotic exit in human HepG2 cells assessed as increase in nuclear phosphohistone H3 levels incubated for 48 hrs by immunofluorescence assay; assay type: functional, cell-based
Procedure, shortened: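 HepG2 seeded at 4×10³/well, overnight adhesion, treated 48 h. Fixed 15 min in 4% formaldehyde, permeabilized with Triton X-100, BSA-blocked, anti-phospho-histone H3 (Ser10) at 4°C overnight, fluorescent anti-rabbit secondary, DAPI counterstain. Fluorescence read relative to DMSO control; PHH3-positive cells counted in random fields as % of total. At least two experiments.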

HepG2 [5] = assay: Induction of apoptosis in human HepG2 cells assessed as increase in cleaved PARP level at 30 to 100 uM incubated for 48 hrs by Western blot analysis; assay type: functional, cell-based
Procedure, shortened: (§2)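 HepG2 cells treated 48 h. Lysates in RIPA buffer with protease/phosphatase inhibitors; 25 μg protein run on SDS-PAGE, transferred to PVDF, blocked in 5% milk/TBST, primary antibodies overnight at 4°C (caspase-3, cleaved caspase-3, cleaved PARP), HRP secondary 1 h at room temperature, ECL detection; densitometry quantified.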

HepG2 [6] = assay: Induction of apoptosis in human HepG2 cells assessed as increase in cleaved caspase-3 level at 30 to 100 uM incubated for 48 hrs by Western blot analysis; assay type: functional, cell-based; procedure, shortened: as §2
HepG2 [7] = assay: Induction of apoptosis in human HepG2 cells assessed as viable cells level at 300 uM incubated for 24 hrs by Annexin V-FITC/PI staining based flow cytometry (reference value: 89.38%); assay type: functional
HepG2 [8] = assay: Induction of apoptosis in human HepG2 cells assessed as early apoptotic cells level at 300 uM incubated for 24 hrs by Annexin V-FITC/PI staining based flow cytometry (reference value: 4.02%); assay type: functional
HepG2 [9] = assay: Induction of apoptosis in human HepG2 cells assessed as late apoptotic cells level at 300 uM incubated for 24 hrs by Annexin V-FITC/PI staining based flow cytometry (reference value: 5.12%); assay type: functional
HepG2 [10] = assay: Induction of apoptosis in human HepG2 cells assessed as necrotic cells level at 300 uM incubated for 24 hrs by Annexin V-FITC/PI staining based flow cytometry (reference value: 1.48%); assay type: functional
HepG2 [11] = assay: Induction of apoptosis in human HepG2 cells assessed as viable cells level at 100 uM incubated for 24 hrs by Annexin V-FITC/PI staining based flow cytometry (reference value: 89.38%); assay type: functional
HepG2 [12] = assay: Induction of apoptosis in human HepG2 cells assessed as early apoptotic cells level at 100 uM incubated for 24 hrs by Annexin V-FITC/PI staining based flow cytometry (reference value: 4.02%); assay type: functional
HepG2 [13] = assay: Induction of apoptosis in human HepG2 cells assessed as late apoptotic cells level at 100 uM incubated for 24 hrs by Annexin V-FITC/PI staining based flow cytometry (reference value: 5.12%); assay type: functional
HepG2 [14] = assay: Induction of apoptosis in human HepG2 cells assessed as necrotic cells level at 100 uM incubated for 24 hrs by Annexin V-FITC/PI staining based flow cytometry (reference value: 1.48%); assay type: functional
HepG2 [15] = assay: Inhibition of mitotic exit in human HepG2 cells assessed as increase in nuclear phosphohistone H3 levels at 10 to 100 uM incubated for 48 hrs by relative to control

| Compound | IC50 (MCF7) [µM] | IC50 (A-375) [µM] | IC50 (A549) [µM] | IC50 (HepG2 [1]) [µM] | IC50 (HeLa) [µM] | IC50 (OVCAR-3) [µM] | IC50 (Caov-3 cell line) [µM] | Kd [2] [µM] | further results |
| --- | --- | --- | --- | --- | --- | --- | --- | --- | --- |
| Cc1ncc([N+](=O)[O-])n1CCOC(=O)NC(Nc1ncccn1)C(Cl)(Cl)Cl (centres undefined) | > 300 | 193 | > 300 | > 300 | 221 | > 300 | > 300 | 123 | inhibition [3]: Active; Activity (HepG2 [4]): Dose-dependent effect; Activity (HepG2 [5]): Active; Activity (HepG2 [6]): Active; Activity (HepG2 [7]): 6.82%; Activity (HepG2 [8]): 62.43%; Activity (HepG2 [9]): 30.02%; Activity (HepG2 [10]): 0.73%; Activity (HepG2 [11]): 82.91%; Activity (HepG2 [12]): 7.85%; Activity (HepG2 [13]): 6.85%; Activity (HepG2 [14]): 2.39%; fold change (FC) (HepG2 [15]): 2.2 |
| Cc1ncc([N+](=O)[O-])n1CCOC(=O)NC(n1cnc2c(N)nc(F)nc21)C(Cl)(Cl)Cl (centres undefined) | 0.8 | 0.5 | 3.6 | 0.6 | 1.9 | 1.5 | 1.2 | 161 |  |
